Values after ≈ are worked out from the molar mass of the structure shown.
Legend:
Staphylococcus aureus [1] = test: Antibacterial activity against methicillin-susceptible Staphylococcus aureus ATCC 29213 incubated for 16 to 20 hrs by microdilution method; format: functional
Staphylococcus aureus [2] = test: Antibacterial activity against methicillin resistant Staphylococcus aureus ATCC 27660 infected in ICR mouse model of peritonitis assessed as mouse survival at 5 mg/kg, iv administered at 30 mins and 4.5 hrs post infection measured for 48 hrs relative to control; format: functional
Mus musculus [3] = test: AUC (0 to last) in ICR mouse peritonitis model infected with methicillin resistant Staphylococcus aureus ATCC 27660 at 10 mg/kg, iv administered as single dose measured up to 8 hrs by UPLC analysis; format: ADME, organism-based; parameters: dose 10 mg/kg, time 0 - last, route intravenous; conditions: in vivo, 8 h
Method in brief: (§1)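 Fast PK: female ICR mice (n = 2 per time point) given single tail-vein iv injection at 5, 10 or 20 mg/kg in 25% DMSO/65% propylene glycol/10% water (2.5, 5 or 10 mg/mL); terminal cardiac blood at 5 min, 40 min, 2, 4, 8 h; plasma analysed by UPLC with internal standard calibration.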

HepG2 = test: Cytotoxicity against human HepG2 cells incubated for 16 hrs by XTT assay; format: cell-based; conditions: HepG2, 16 h
Method in brief: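 HepG2 cells were tested with an XTT viability read-out, in triplicate. IC50 was obtained by nonlinear regression.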

[4] = Hemolytic activity against human RBC at 64 ug/ml relative to control; format: ADME, cell-based, Erythrocyte; conditions: erythrocyte
Method in brief: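 Hemolysis was measured at a fixed 64 μg/mL on a 10% red-cell suspension from heparinized human blood. Triton-X served as the positive control, and results are given as percent hemolysis.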

Staphylococcus aureus [5] = test: Antibacterial activity against mecA-positive methicillin/oxacillin/tetracycline-resistant Staphylococcus aureus ATCC 27660 incubated for 16 to 20 hrs by microdilution method; format: functional
Staphylococcus aureus [6] = test: Antibacterial activity against mecA-positive multidrug resistant Staphylococcus aureus COL NRS100 incubated for 16 to 20 hrs by microdilution method; format: functional
Staphylococcus aureus [7] = test: Antibacterial activity against mecA-positive multidrug resistant Staphylococcus aureus NRS119 incubated for 16 to 20 hrs by microdilution method; format: functional
Staphylococcus aureus [8] = test: Antibacterial activity against mecA-positive multidrug resistant Staphylococcus aureus NRS120 incubated for 16 to 20 hrs by microdilution method; format: functional
Staphylococcus aureus [9] = test: Antibacterial activity against vancomycin/methicillin-resistant Staphylococcus aureus VRS1 clinical isolate incubated for 16 to 20 hrs by microdilution method; format: functional
[10] = system: Staphylococcus epidermidis; test: Antibacterial activity against Staphylococcus epidermidis ATCC 35547 incubated for 16 to 20 hrs by microdilution method; format: functional
Method in brief: (§2)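 CLSI broth microdilution. 2-fold serial dilutions were made in cation-adjusted Mueller–Hinton broth, with 5% lysed horse blood added for Streptococcus strains, in triplicate. Inoculum 5×10^5 CFU/mL. Plates incubated 36 °C for 16–20 h. MIC taken as the lowest concentration visibly inhibiting growth.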

Streptococcus oralis = test: Antibacterial activity against Streptococcus oralis ATCC 9811 incubated for 16 to 20 hrs by microdilution method; format: functional; method in brief: as §2
Streptococcus pyogenes = test: Antibacterial activity against Streptococcus pyogenes ATCC 49399 incubated for 16 to 20 hrs by microdilution method; format: functional; method in brief: as §2
Bacillus cereus = test: Antibacterial activity against Bacillus cereus ATCC 13061 incubated for 16 to 20 hrs by microdilution method; format: functional; method in brief: as §2
Bacillus licheniformis = test: Antibacterial activity against Bacillus licheniformis ATCC 12759 incubated for 16 to 20 hrs by microdilution method; format: functional; method in brief: as §2
Enterococcus faecalis [11] = test: Antibacterial activity against methicillin-susceptible Enterococcus faecalis ATCC 29212 incubated for 16 to 20 hrs by microdilution method; format: functional; method in brief: as §2
Enterococcus faecalis [12] = test: Antibacterial activity against vancomycin-resistant Enterococcus faecalis 99 clinical isolate incubated for 16 to 20 hrs by microdilution method; format: functional
Enterococcus faecium = test: Antibacterial activity against Enterococcus faecium NCTC 7171 incubated for 16 to 20 hrs by microdilution method; format: functional; method in brief: as §2
Staphylococcus aureus [13] = test: Antibacterial activity against methicillin-resistant Staphylococcus aureus NRS70 incubated for 16 to 20 hrs by microdilution method; format: functional
Staphylococcus aureus [14] = test: […] activity against methicillin-susceptible Staphylococcus aureus ATCC 29213; format: functional; conditions: read-out: MBC99.9
Staphylococcus aureus [15] = test: […] activity against multidrug resistant Staphylococcus aureus ATCC 27660; format: functional; conditions: read-out: MBC99.9
Staphylococcus aureus [16] = test: […] activity against methicillin-resistant Staphylococcus aureus NRS70; format: functional; conditions: read-out: MBC99.9
Staphylococcus aureus [17] = test: Bactericidal activity against methicillin-susceptible Staphylococcus aureus ATCC 29213 assessed as bacterial count at >=1 ug/ml (reference value: 1x10^6 CFU/ml); format: functional
[18] = Protein binding in human plasma at 20 uM after 2 hrs by UPLC based equilibrium dialysis method; format: ADME, cell-free
Method in brief: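 Human plasma was tested by rapid equilibrium dialysis at a final compound concentration of 20 μM. Dialysis ran 2 h at 37 °C on an orbital shaker. Samples were quenched in acetonitrile with internal standard and quantified by UPLC with MRM detection. Triplicate, each measured in duplicate.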

Klebsiella pneumoniae = test: Antibacterial activity against Klebsiella pneumoniae ATCC 700603 incubated for 16 to 20 hrs by microdilution method; format: functional; method in brief: as §2
Acinetobacter baumannii = test: Antibacterial activity against Acinetobacter baumannii ATCC 17961 incubated for 16 to 20 hrs by microdilution method; format: functional; method in brief: as §2
Pseudomonas aeruginosa = test: Antibacterial activity against Pseudomonas aeruginosa […] incubated for 16 to 20 hrs by microdilution method; format: functional; method in brief: as §2
Escherichia coli = test: Antibacterial activity against Escherichia coli ATCC 25922 incubated for 16 to 20 hrs by microdilution method; format: functional; method in brief: as §2
Klebsiella aerogenes = test: Antibacterial activity against Enterobacter aerogenes ATCC 35029 incubated for 16 to 20 hrs by microdilution method; format: functional; method in brief: as §2
Mus musculus [19] = test: Oral bioavailability in ICR mouse peritonitis model infected with methicillin resistant Staphylococcus aureus ATCC 27660 at 10 mg/kg administered as single dose through gavage by UPLC analysis; format: ADME, organism-based; conditions: in vivo
Method in brief: (§3)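 Female ICR mice, single 10 mg/kg oral gavage in 25% DMSO/55% propylene glycol/20% PBS (2.5 mg/mL); n = 3 per time point; terminal blood 0.5–30 h; plasma protein-precipitated with acetonitrile containing internal standard, quantified by UPLC-UV or MRM against mouse-plasma calibration curve (0–50 μg/mL).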

Mus musculus [20] = test: AUC (0 to last) in ICR mouse peritonitis model infected with methicillin resistant Staphylococcus aureus ATCC 27660 at 10 mg/kg, po administered as single dose through gavage measured after 30 hrs by UPLC analysis; format: ADME, organism-based; parameters: dose 10 mg/kg, time 0 - last, route oral; conditions: in vivo, 30 h; method in brief: as §3
Mus musculus [21] = test: AUC (0 to infinity) in ICR mouse peritonitis model infected with methicillin resistant Staphylococcus aureus ATCC 27660 at 10 mg/kg, iv administered as single dose by UPLC analysis; format: ADME, organism-based; parameters: dose 10 mg/kg, time infinity, route intravenous; conditions: in vivo
Mus musculus [22] = test: AUC (0 to infinity) in ICR mouse peritonitis model infected with methicillin resistant Staphylococcus aureus ATCC 27660 at 10 mg/kg, po administered as single dose through gavage by UPLC analysis; format: ADME, organism-based; parameters: dose 10 mg/kg, route oral, time infinity; conditions: in vivo; method in brief: as §3
Mus musculus [23] = test: Cmax in ICR mouse peritonitis model infected with methicillin resistant Staphylococcus aureus ATCC 27660 at 10 mg/kg, po administered as single dose through gavage measured at 0.5 hrs post dose by UPLC analysis; format: ADME, organism-based; parameters: dose 10 mg/kg, route oral; conditions: in vivo; method in brief: as §3
Mus musculus [24] = test: Tmax in ICR mouse peritonitis model infected with methicillin resistant Staphylococcus aureus ATCC 27660 at 10 mg/kg, po administered as single dose through gavage by UPLC analysis; format: ADME, organism-based; conditions: in vivo; method in brief: as §3
Mus musculus [25] = test: Clearance in ICR mouse peritonitis model infected with methicillin resistant Staphylococcus aureus ATCC 27660 at 10 mg/kg, iv administered as single dose measured up to 8 hrs by UPLC analysis relative to hepatic blood flow; format: ADME, organism-based; conditions: in vivo; method in brief: as §1
Mus musculus [26] = test: Volume of distribution in ICR mouse peritonitis model infected with methicillin resistant Staphylococcus aureus ATCC 27660 at 10 mg/kg, iv administered as single dose measured up to 24 hrs by UPLC analysis; format: ADME, organism-based; conditions: in vivo, 24 h
Mus musculus [27] = test: Terminal half life in ICR mouse peritonitis model infected with methicillin resistant Staphylococcus aureus ATCC 27660 at 10 mg/kg, iv administered as single dose by UPLC analysis; format: ADME, organism-based; conditions: in vivo
Mus musculus [28] = test: Terminal half life in ICR mouse peritonitis model infected with methicillin resistant Staphylococcus aureus ATCC 27660 at 10 mg/kg, po administered as single dose through gavage by UPLC analysis; format: ADME, organism-based; conditions: in vivo; method in brief: as §3
[29] = Solubility of compound in water; format: physicochemical; conditions: buffer
[30] = Plasma concentration in ICR mouse neutropenic thigh model of methicillin-resistant Staphylococcus aureus NRS70 infection at 20 mg/kg, sc tid administered every 8 hrs starting from 1 hr post infection and measured 7 hrs post last dose by UPLC analysis; format: ADME, organism-based
Method in brief: (§4)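 Neutropenic thigh model (cyclophosphamide 200 mg/kg ip, NRS70 im), sc doses at 1, 9 and 17 h; at 24 h cardiac blood and uninfected thigh taken (n = 8 per group); thigh homogenate supernatant and plasma acetonitrile-quenched with internal standard, analysed by UPLC with MRM detection.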

[31] = Drug level in uninfected thighs of ICR mouse neutropenic thigh model of methicillin-resistant Staphylococcus aureus NRS70 infection at 20 mg/kg, sc tid administered every 8 hrs starting from 1 hr post infection and measured 7 hrs post last dose by UPLC analysis; format: ADME, organism-based; conditions: read-out: Drug uptake; method in brief: as §4
Mus musculus [32] = test: T>MIC in ICR mouse at 10 mg/kg, iv administered as single dose by UPLC analysis
Mus musculus [33] = test: T>MIC in ICR mouse at 10 mg/kg, po administered as single dose through gavage by UPLC analysis

`C#Cc1ccc(/C=C/c2nc3ccccc3c(=O)n2-c2cccc(C(=O)O)c2)cc1` gave an MIC (Staphylococcus aureus [1]) of 0.03 µg/mL (≈ 0.0764 µM), an Efficacy (Staphylococcus aureus [2]) of over 50% and an AUClast (Mus musculus [3]) of 1540 µg·min/mL. For the same compound, the IC50 (HepG2) was 82 µg/mL (≈ 209 µM), the Activity [4] was under 1% and the MIC (Staphylococcus aureus [5]) was 0.06 µg/mL (≈ 0.153 µM). For the same compound, the MIC (Staphylococcus aureus [6]) was 0.25 µg/mL (≈ 0.637 µM), the MIC (Staphylococcus aureus [7]) was 0.06 µg/mL (≈ 0.153 µM) and the MIC (Staphylococcus aureus [8]) was 0.5 µg/mL (≈ 1.27 µM). It also gave an MIC (Staphylococcus aureus [9]) of 0.5 µg/mL (≈ 1.27 µM), an MIC [10] of 0.008 µg/mL (≈ 0.0204 µM) and an MIC (Streptococcus oralis) of 128 µg/mL (≈ 326 µM). It also gave an MIC (Streptococcus pyogenes) of 128 µg/mL (≈ 326 µM), an MIC (Bacillus cereus) of 128 µg/mL (≈ 326 µM) and an MIC (Bacillus licheniformis) of 128 µg/mL (≈ 326 µM). The MIC (Enterococcus faecalis [11]) was over 128 µg/mL, the MIC (Enterococcus faecalis [12]) was 128 µg/mL (≈ 326 µM) and the MIC (Enterococcus faecium) was over 128 µg/mL. The MIC (Staphylococcus aureus [13]) was 0.03 µg/mL (≈ 0.0764 µM), the MBC (Staphylococcus aureus [14]) was 0.125 µg/mL (≈ 0.319 µM) and the MBC (Staphylococcus aureus [15]) was 1 µg/mL (≈ 2.55 µM). For the same compound, the MBC (Staphylococcus aureus [16]) was 0.5 µg/mL (≈ 1.27 µM), the Activity (Staphylococcus aureus [17]) was “<=500 CFU/ml” and the PPB [18] was 99.6%. The MIC (Klebsiella pneumoniae) was at least 16 µg/mL, the MIC (Acinetobacter baumannii) was at least 16 µg/mL and the MIC (Pseudomonas aeruginosa) was at least 16 µg/mL. The MIC (Escherichia coli) was at least 16 µg/mL and the MIC (Klebsiella aerogenes) was at least 16 µg/mL.

In the case of `C#Cc1ccc(/C=C/c2nc3ccccc3c(=O)n2-c2cccc(C(=O)[O-])c2)cc1.[Na+]`, the F (Mus musculus [19]) is reported as 37%, the AUClast (Mus musculus [20]) is reported as 552 µg·min/mL and the AUC (Mus musculus [21]) is reported as 1570 µg·min/mL. The AUC (Mus musculus [22]) was 582 µg·min/mL, the Cmax (Mus musculus [23]) was 2700 ng/mL and the Tmax (Mus musculus [24]) was 0.5 h. For the same compound, the CL (Mus musculus [25]) was under 10%, the Vd (Mus musculus [26]) was 3.58 L/kg and the “beta t1/2” value (Mus musculus [27]) was 6.5 h. For the same compound, the “beta t1/2” value (Mus musculus [28]) was 6.6 h, the solubility [29] was 1500 µg/mL and the concentration at 7 h [30] was 2430 ng/mL. For the same compound, the concentration at 7 h [31] was 220 ng/mL, the “T>MIC” value (Mus musculus [32]) was 24 h and the “T>MIC” value (Mus musculus [33]) was 30 h.
